# Measurements as given in ChEMBL document CHEMBL1157983, “Novel labdane diterpenes from the insecticidal plant hyptis spicigera1” (1999).
# Active and inactive are the calls of the source. The calls are words filed in the database; no cut-off is given here.
# Assays:
# HCT-15 [1] = test: Cytotoxicity against human HCT-15 cells at 20 ug/mL after 72 hrs by SRB assay; type: functional, cell-based
# KB [2] = test: Cytotoxicity against human KB cells up to 20 ug/mL after 72 hrs by SRB assay; type: functional, cell-based
# Outline: (§1)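 KB (nasopharyngeal) and HCT-15 (colon) lines kept in RPMI 1640 with 10% FBS at 37 °C, 5% CO2. Log-phase cells were exposed in triplicate to 0.16-20 µg/mL of sample for 72 h. Cell density was read by sulforhodamine staining. ED50 (50% growth inhibition versus control) was estimated from a semilog plot of concentration against percent viable cells. Ellipticine served as positive control.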
# Ostrinia nubilalis = test: Insecticidal activity against Ostrinia nubilalis larvae after 4 to 6 days; type: functional, organism-based
# Outline: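 Samples were dissolved in 95% EtOH and mixed into agar-based meridic diet at final 5, 50 and 100 ppm. European corn borer larvae were reared on it at 25 °C, about 80% RH, with a 16:8 light:dark cycle. Mortality and larval weight were recorded every 4-6 days over the growth period. ANOVA with Tukey's multiple range test.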
# KB [3] = test: Cytotoxicity against human KB cells after 72 hrs by SRB assay; type: functional; settings: read-out: ED50 (the source's name); outline: as §1
# HCT-15 [4] = test: Cytotoxicity against human HCT-15 cells after 72 hrs by SRB assay; type: functional; settings: HCT-15, 72 h, read-out: ED50 (the source's name); outline: as §1
SMILES,Activity (HCT-15 [1]),Activity (KB [2]),Activity (Ostrinia nubilalis),EC50 (KB [3]),EC50 (HCT-15 [4])
C=C1[C@H](O)C[C@H]2[C@@](C)(COC(C)=O)C[C@H](O)C[C@]2(C)[C@H]1CCC(C)=O,inactive,inactive,–,–,–
C=C1[C@H](O)C[C@@H]2[C@](C)(CO)C[C@@H](O)C[C@@]2(C)[C@H]1CC/C(C)=C\CO,inactive,inactive,–,–,–
C=C1[C@H](O)C[C@H]2[C@@](C)(COC(C)=O)C[C@H](O)C[C@]2(C)[C@H]1CC/C(C)=C\COC(C)=O,inactive,inactive,Active,–,–
Cc1c2ccncc2c(C)c2c1[nH]c1ccccc12 [ELLIPTECINE],–,–,–,0.1 µg/mL,0.17 µg/mL
C=C1[C@H](O)C[C@H]2[C@@](C)(COC(C)=O)CC(=O)C[C@]2(C)[C@H]1CC/C(C)=C\CO,–,–,–,11 µg/mL,11 µg/mL
C=C1[C@H](O)C[C@H]2[C@@](C)(COC(C)=O)C[C@H](O)C[C@]2(C)[C@H]1CC/C(C)=C\CO,–,–,–,19.4 µg/mL,8.7 µg/mL
C=C1[C@H](OC(C)=O)C[C@H]2[C@@](C)(COC(C)=O)C[C@H](O)C[C@]2(C)[C@H]1CC/C(C)=C\COC(C)=O,inactive,inactive,–,–,–
C=C1[C@H](O)C[C@H]2[C@@](C)(COC(C)=O)C[C@H](O)C[C@]2(C)[C@H]1CC/C(C)=C\C=O,–,–,–,11 µg/mL,11 µg/mL
